Screening data from PubChem BioAssay.
This is a sample that favours compounds with a hit; in the whole collection about 1.4% have one here.
HTR5A inv ag = inverse agonist of human HTR5A in OPRM1-OPRD1 counter-screen; P47898; HTR5A cell line, luminescence, inverse agonism; actives 0.083% (n = 340,000); inhibition, % at 9.3 µM; AID 504634; in the data active = inhibition mostly above about 23%, no sharp cut-off; inactive = mostly below about 18%;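 also: 0% = cells with DMSO and 100% = no-cell wells with DMSO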
Target sequence (P47898 whole entry, looked up): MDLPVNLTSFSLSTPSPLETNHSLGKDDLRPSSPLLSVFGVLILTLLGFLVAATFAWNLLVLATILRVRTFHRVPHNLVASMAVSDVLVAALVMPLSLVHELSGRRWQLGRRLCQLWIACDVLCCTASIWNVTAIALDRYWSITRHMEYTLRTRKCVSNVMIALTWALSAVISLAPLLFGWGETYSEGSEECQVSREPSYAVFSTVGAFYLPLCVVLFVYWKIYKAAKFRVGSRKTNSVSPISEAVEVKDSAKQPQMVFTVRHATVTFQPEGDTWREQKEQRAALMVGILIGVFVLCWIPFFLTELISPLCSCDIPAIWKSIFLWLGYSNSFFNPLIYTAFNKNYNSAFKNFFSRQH
MOR-DOR ag = agonists of human mu-delta opioid receptor heterodimerization; P35372+P41143; cells, OPRM1-OPRD1 heterodimerization, luminescence; activation, % at 9.3 µM; actives 0.3% (n = 340,000); AID 504326; in the data active = activation above about 18%;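 also: 0% = vehicle-treated cells and 100% = reference agonist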
MOR-DOR inv ag = inverse agonist of human OPRM1-OPRD1 heterodimerization; P35372+P41143; cell-based MOR-DOR heterodimer luminescence, inverse agonism; inhibition, % at 9.3 µM; actives 0.21% (n = 340,000); AID 504357; in the data active = inhibition above about 22%, passing the limit was not always enough;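 also: 0% = cells with DMSO and 100% = wells without cells with DMSO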
HTR5A ag ctr = counter-screen for OPRM1-OPRD1 agonists: human HTR5A agonism. P47898. HTR5A agonist assay, luminescence, cell-based. activation, % at 9.3 µM. actives 0.61% (n = 340,000); in the data active = activation mostly above about 9.5%, no sharp cut-off; inactive = mostly below about 7.6%;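 also: 0% = cells with vehicle only and 100% = reference agonist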
Hep lipid drop = hepatic lipid droplet formation modulation; AML12 mouse hepatocytes, oleate lipid droplets, BODIPY imaging; inhibition, % at 6.5 µM; actives 0.4% (n = 240,000); AID 1656;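 active = lipid droplet intensity inhibited by at least 50%, with more than 500 cells counted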
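Material: mouse AML12 hepatocyte cell line, fixed after treatment; Timing: compound with oleate, overnight; Technique: high-content imaging of BODIPY-stained droplets and DAPI nuclei; Probe or stimulus: oleate, 100 µM final; Dosing: compound at 6.5 µM only.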
The depositor's hits bear a star.

Screening CCc1c(C)nc2ncnn2c1N1CCCC(C(=O)Nc2ccc(NC(C)=O)cc2)C1 (stereo not given) returned HTR5A inv ag -25.9, MOR-DOR ag 1.6, MOR-DOR inv ag -9.8 and HTR5A ag ctr 12.9*.
`C=CCOc1cccc(C2/C(=C(\O)c3ccc4c(c3)OCCO4)C(=O)C(=O)N2CCN2CCOCC2)c1` (stereo not given) gave HTR5A inv ag 14.4, MOR-DOR ag -2.1, MOR-DOR inv ag 10.7, HTR5A ag ctr 6.7 and Hep lipid drop -6.1.
`O=S(=O)(NCc1cccnc1)c1ccc(Cl)c2ccccc12` gave HTR5A inv ag 5.0, MOR-DOR ag 0.8, MOR-DOR inv ag -6.3, HTR5A ag ctr -1.9 and Hep lipid drop -12.8.
For COc1cc(NC(=O)COc2cccc3c2OC(C)(C)C3)cc(OC)c1OC the results were HTR5A inv ag -49.9, MOR-DOR ag -0.2, MOR-DOR inv ag 0.9 and HTR5A ag ctr 13.7*.
For COc1cccc(CNC(=O)C(=O)NCC2CCCO2)c1 (stereo not given) the results were HTR5A inv ag -29.6, MOR-DOR ag 1.9, MOR-DOR inv ag -10.5, HTR5A ag ctr 13.7* and Hep lipid drop -12.1.
CC1CC(C)CN(C(=O)CSc2nc(Cc3cccs3)nc3ccccc23)C1 (stereo not given) was read as HTR5A inv ag -12.3, MOR-DOR ag -0.2, MOR-DOR inv ag 1.0, HTR5A ag ctr 12.0* and Hep lipid drop -46.7.
Screening Cc1ccc(S(=O)(=O)N/N=C\c2ccc3c(c2)OCO3)c(C)c1 returned HTR5A inv ag -10.5, MOR-DOR ag 2.5, MOR-DOR inv ag -13.1, HTR5A ag ctr 10.8* and Hep lipid drop -8.1.
CCC(=O)N1N=C(c2cccc(NS(C)(=O)=O)c2)CC1c1cccs1 (stereo not given) was read as HTR5A inv ag -37.8, MOR-DOR ag -2.6, MOR-DOR inv ag 15.8, HTR5A ag ctr 14.1* and Hep lipid drop inconclusive.
`O=C(COc1ccc(Br)cc1)NCCNC(=O)c1ccncc1` gave HTR5A inv ag 9.8, MOR-DOR ag -2.5, MOR-DOR inv ag 12.9, HTR5A ag ctr -4.0 and Hep lipid drop 3.4.
For CC(C)c1ccccc1NC(=S)NC1CCN(Cc2ccccc2)CC1 the results were HTR5A inv ag 4.7, MOR-DOR ag 3.3, MOR-DOR inv ag -22.2, HTR5A ag ctr 11.5* and Hep lipid drop -28.9.
`COc1ccc(O)c(/C=N/N=C2/C(=O)Nc3ccccc32)c1` gave HTR5A inv ag -11.2, MOR-DOR ag 3.8, MOR-DOR inv ag -19.4, HTR5A ag ctr 3.9 and Hep lipid drop 5.4.
Cc1ccc(OCC(=O)Nc2ccc3c(c2)C(=O)NC3=O)cc1 was read as HTR5A inv ag -13.7, MOR-DOR ag -2.6, MOR-DOR inv ag 15.1, HTR5A ag ctr 3.7 and Hep lipid drop 8.6.
Cc1ccnc2nc(C(=O)OCC(=O)NCc3cccc(Cl)c3)nn12 was read as HTR5A inv ag 13.9, MOR-DOR ag 0.1, MOR-DOR inv ag -0.3 and HTR5A ag ctr -5.7.
O=C(CN(C1CCCCC1)S(=O)(=O)c1ccc(F)cc1)NCC1CCCO1 (stereo not given) was read as HTR5A inv ag -61.1, MOR-DOR ag 16.2, MOR-DOR inv ag -84.8 and HTR5A ag ctr 16.8*.
O=C(/C=C/c1ccccc1)Nc1cccc(S(=O)(=O)Nc2ccccc2F)c1 was read as HTR5A inv ag 0.8, MOR-DOR ag 1.9, MOR-DOR inv ag -11.1, HTR5A ag ctr -0.2 and Hep lipid drop -4.6.
`CCOC(=O)C1(CC2CC2)CCN(Cc2ccc(C(=O)OC)cc2)CC1` gave HTR5A inv ag -7.2, MOR-DOR ag 14.4, MOR-DOR inv ag -73.5, HTR5A ag ctr 5.0 and Hep lipid drop -5.2.
For COc1ccc(OC)c(S(=O)(=O)N(C)CC(=O)N2CCOCC2)c1 the results were HTR5A inv ag 21.6, MOR-DOR ag -3.9, MOR-DOR inv ag 12.9, HTR5A ag ctr 10.8* and Hep lipid drop 0.2.
For COc1cc([C@H]2c3[nH]c4ccccc4c3C[C@H]3C(=O)N4[C@@H](c5cc(OC)c(OC)c(OC)c5)c5[nH]c6ccccc6c5C[C@H]4C(=O)N23)cc(OC)c1OC the results were HTR5A inv ag -27.8, MOR-DOR ag 20.9*, MOR-DOR inv ag -128.1, HTR5A ag ctr 10.0 and Hep lipid drop 44.2.
CC(=O)n1cc(N(C(=O)CCl)c2ccc(C)cc2)c2ccccc21 was read as HTR5A inv ag 4.3, MOR-DOR ag 66.2*, MOR-DOR inv ag -339.0, HTR5A ag ctr 54.5* and Hep lipid drop 6.5.
`Clc1cccc(Nc2ncnc3ccc(Br)cc23)c1` gave HTR5A inv ag -3.6, MOR-DOR ag 6.5, MOR-DOR inv ag -37.2 and HTR5A ag ctr 2.1.
Screening CCc1nnc(NS(=O)(=O)c2ccc(NS(=O)(=O)c3ccccc3[N+](=O)[O-])cc2)s1 returned HTR5A inv ag -0.6, MOR-DOR ag -1.7, MOR-DOR inv ag 7.8, HTR5A ag ctr 0.1 and Hep lipid drop -1.2.
Screening Cc1ccc(N(NC(=O)C(O)(c2ccccc2)c2ccccc2)C(=O)CCl)cc1 returned HTR5A inv ag 10.6, MOR-DOR ag 31.4*, MOR-DOR inv ag -162.3, HTR5A ag ctr 48.2* and Hep lipid drop -9.6.
For CC1=CC(=O)C=C(C)C1=NOC(=O)/C=C\c1ccccc1 the results were HTR5A inv ag -0.5, MOR-DOR ag 4.3, MOR-DOR inv ag -31.2, HTR5A ag ctr 12.8* and Hep lipid drop -8.7.
`CCOC(=O)N1C2=NC(C(=O)OC)=C(C(=O)OC)[C@@H]3N(C)c4ccccc4[C@]23C[C@H]1C(=O)OC` gave HTR5A inv ag -22.7, MOR-DOR ag -1.5, MOR-DOR inv ag 8.7 and HTR5A ag ctr 0.1.
For CC(=NNC(=S)Nc1ccccc1Cl)c1ccccn1 the results were HTR5A inv ag -1.0, MOR-DOR ag -0.2, MOR-DOR inv ag 1.2 and HTR5A ag ctr 0.2.
O=C(CSc1n[nH]c(-c2cccs2)n1)N1CCN(S(=O)(=O)c2ccc3ccccc3c2)CC1 was read as HTR5A inv ag 10.6, MOR-DOR ag 4.1, MOR-DOR inv ag -23.1, HTR5A ag ctr 9.8* and Hep lipid drop 11.1.
Screening COc1ccccc1NC(=O)CSc1nncn1N returned HTR5A inv ag -1.7, MOR-DOR ag -2.1, MOR-DOR inv ag 10.5, HTR5A ag ctr 13.1* and Hep lipid drop 2.5.
Screening Cc1ccc(S(=O)(=O)N2CCN(C(=O)c3cc(S(=O)(=O)N4CCOCC4)ccc3Cl)CC2)c(C)c1 returned HTR5A inv ag -18.1, MOR-DOR ag -1.7, MOR-DOR inv ag 6.7 and HTR5A ag ctr 13.0*.
`COc1ccc(N2CCN(C(=O)Cn3ncc4c([nH]c5ccccc54)c3=O)CC2)cc1` gave HTR5A inv ag -6.0, MOR-DOR ag -0.2, MOR-DOR inv ag 1.2, HTR5A ag ctr 1.6 and Hep lipid drop -8.9.
Screening COc1ccc(NC(=O)COc2cccc3c2OC(C)(C)C3)c(OC)c1 returned HTR5A inv ag -51.8, MOR-DOR ag -0.4, MOR-DOR inv ag 2.9 and HTR5A ag ctr 13.0*.
